# Measurements gathered from unrelated publications.
# Target: Tyrosine-protein kinase Yes (YES1, Homo sapiens, UniProt P07947)
Structure (SMILES),test,setting,quantity,value
CN1CCN(C(=O)c2ccc(NC(=O)Nc3ccc(N(C)c4ccnc(Nc5ccc(CS(C)(=O)=O)cc5)n4)cc3)cc2)CC1,"binding, competition with immobilised ligand",1 µM,remaining binding,96%
C1=C/COCc2cc(ccc2OCCN2CCCC2)Nc2nccc(n2)-c2cccc(c2)COC/1,binding,0.1 µM,remaining binding,71%
Cc1cc(O)c(-c2ccc([C@@H](C)CN(C)C)cc2)c2c1[nH]c(=O)c1sccc12,"enzyme activity, inhibitor",0.1 µM,inhibition,10.3%
CO[C@@H]1[C@H](N(C)C(=O)c2ccccc2)C[C@H]2O[C@]1(C)n1c3ccccc3c3c4c(c5c6ccccc6n2c5c31)C(=O)NC4,"enzyme activity, inhibitor",1 µM,inhibition,39%
Cc1ccc(NC(=O)c2ccnc(C(F)(F)F)c2)cc1-c1cc(OCCO)nc(N2CCOCC2)c1,"binding, competition with immobilised ligand",1 µM,remaining binding,87%
COc1ccc2oc(-c3ccc4nc(N)oc4c3)c/c(=N\c3ccccc3NC(=O)CCN)c2c1,binding,1 µM,remaining binding,101%
CCCCC(=O)Nc1ccc(-c2ccc3ncn(CCC)c(=O)c3c2)cn1,"binding, competition with immobilised ligand",0.5 µM,remaining binding,100%
C=CC(=O)N1CCC[C@@H](n2nc(-c3ccc(Oc4ccccc4)cc3)c3c(N)ncnc32)C1,"enzyme activity, inhibitor",1 µM,inhibition,97%
